Compound activity: PubChem, several laboratories
Hits are enriched below; roughly 4.7% of the tested compounds scored in any of these assays.
RGS4 act – potentiators or activators of RGS4; 0.92% of 310,000 active; HEK293 M3R/inducible RGS4, carbachol calcium flux Fluo4; hits give low values; B-score at 10 µM;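 active means B-score of the integrated calcium signal more than 4 SD below the library mean, with starting fluorescence not abnormally high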;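 further: negative B-score means reduced calcium response which marks RGS4 activation or potentiation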
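Assay system: Inducible-RGS4 HEK293 cells carrying M3 receptor | Schedule: Compound preincubation 20 min at room temperature before agonist | Signal: Kinetic calcium fluorescence imaging with Fluo4-AM dye, 2 µM | Read-out basis: B score from integrated fluorescence ratio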
MrgX1 ag – activates human MrgX1 receptor signaling; Q96LB2; MrgX1-HEK293 cells, Fluo-4 calcium fluorescence, agonist mode; hits give high values; B-score at 10 µM; 0.44% of 310,000 active; AID 588627;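 active means calcium response B-score plate-corrected fluorescence ratio at least 3 library SD, with starting fluorescence B-score inside 5 SD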
Target sequence (Q96LB2 whole entry, looked up): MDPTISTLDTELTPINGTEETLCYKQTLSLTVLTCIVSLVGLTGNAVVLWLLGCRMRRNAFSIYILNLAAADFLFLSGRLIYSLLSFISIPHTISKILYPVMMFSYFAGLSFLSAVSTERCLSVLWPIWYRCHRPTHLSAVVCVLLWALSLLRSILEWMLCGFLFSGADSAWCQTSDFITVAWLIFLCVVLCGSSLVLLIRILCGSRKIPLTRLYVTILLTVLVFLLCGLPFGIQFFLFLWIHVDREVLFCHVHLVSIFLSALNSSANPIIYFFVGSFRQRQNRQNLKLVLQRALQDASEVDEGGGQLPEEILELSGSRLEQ
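Test system: HEK293 cells stably expressing human MrgX1 receptor; Input: fifteen thousand cells per well; Dosing: compound delivered in addition one of three; Schedule: overnight seeding, then 1 h dark dye loading; Technique: Fluo-4 NW calcium fluorescence; Measure: B-scored fluorescence response ratio; Controls: positive and negative controls per plate.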
KCC2 mod – KCC2 (human) Cl- transport modulation. AID 1456. Q9H2X9. KCC2 cells, thallium flux FluoZin-2 fluorescence. 2.2% of 190,000 active. B-score of Tl+ flux slope (higher = more flux/activation; lower = inhibition) at 10 µM;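 active means thallium flux slope and its plate-corrected score both differing from the plate sample mean at a set confidence after two filtering rounds, in either direction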;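 further: slope of fluorescence scaled to starting intensity during 10 to 20 s after thallium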
MrgX1 PAM – allosterically activates human MrgX1 receptor signaling. Q96LB2. 0.63% of 310,000 active. MrgX1-HEK293, Fluo-4 calcium flux, FDSS; hits give high values. B-score at 10 µM;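 active means plate-corrected calcium response at least 3 library SD above typical, normal starting fluorescence, not activating the receptor alone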;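 further: compound read alongside a low EC10 to EC30 dose of BAM8-22 agonist; peak minus trough fluorescence over baseline measured at the second addition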
RGS4 block – human RGS4 inhibition | P49798 | HEK293 M3R/RGS4 inducible, Fluo-4 calcium flux; hits give high values; triggered by carbachol at its EC20 | B-score at 10 µM | 0.45% of 310,000 active;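 active means B-score, a plate-corrected calcium signal, over three deviations above library mean, with baseline fluorescence within five deviations of library mean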;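 further: RGS4 expression induced by doxycycline in cells with stable M3 receptor; B-score is computed from the integrated fluorescence ratio over baseline after carbachol; higher B-score means a larger calcium signal and so more RGS4 inhibition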
Target sequence (P49798 whole entry, looked up): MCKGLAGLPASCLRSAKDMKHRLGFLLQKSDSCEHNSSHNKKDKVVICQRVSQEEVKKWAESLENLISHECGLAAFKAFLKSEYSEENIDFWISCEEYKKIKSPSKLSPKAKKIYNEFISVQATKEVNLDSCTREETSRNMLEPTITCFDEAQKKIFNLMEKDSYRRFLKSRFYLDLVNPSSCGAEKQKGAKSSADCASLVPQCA
MrgX1 antagonist – human MrgX1 receptor antagonism, primary screen | Q96LB2 | MRGX1-HEK293 calcium flux, Fluo-4, BAM8-22 antagonism; hits give low values | B-score at 10 µM | 1.3% of 310,000 active | AID 588676;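 active means calcium-response B-score plate-corrected more than 3 library SD below zero, starting fluorescence within 5 deviations, no agonist response on first addition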;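 further: peak minus trough fluorescence over baseline after final BAM8-22 challenge near maximal dose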
MrgX1 ant reconf – reconfirmed antagonist of human MrgX1 receptor signaling; shares compounds with MrgX1 antagonist; MrgX1-HEK293, BAM8-22 calcium flux, Fluo-4; hits give low values; remaining BAM8-22 calcium response % of control (hits give low values), % at 10 µM; 19% of 2,300 active; AID 602420;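 active means remaining agonist calcium response no higher than 100% minus 3 SD of agonist-only control wells, with starting fluorescence near control levels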;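 further: agonist BAM8-22 given at a near maximal EC90 to ECmax level; peak minus minimum fluorescence divided by baseline after agonist addition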
HEK293 Ca flux – activity in parental HEK293 cells lacking MrgX1; 2% of 4,000 active; fluorescence ratio F(max-min)/F0 at 10 µM; Fluo-4 calcium fluorescence, FDSS; shares compounds with MrgX1 antagonist;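 active means duplicate-averaged calcium fluorescence ratio at least three times the standard deviation of buffer wells, a nonspecific response in parental cells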
HEK293 Ca counter – activity in parental HEK293 cells without MrgX1. shares compounds with MrgX1 antagonist. parental HEK293 calcium flux, Fluo-4 fluorescence ratio; hits give high values. fluorescence ratio F(max-min)/F0 at 10 µM. 0.4% of 4,000 active. AID 624114;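 active means calcium fluorescence ratio, averaged over duplicates, at least 3 SD of the buffer-well ratio, meaning a nonspecific response in receptor-free cells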;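 further: untransfected parental HEK293 lacking MrgX1 used as counterscreen for MrgX1 allosteric activators; fluorescence change taken during the second addition on a kinetic imager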
HEK293 Ca cntr2 – activity in parental HEK293 cells lacking MrgX1 receptor. fluorescence ratio F(max-min)/F0 at 10 µM. 8.7% of 4,000 active. shares compounds with MrgX1 antagonist. Fluo-4 calcium fluorescence (FDSS); hits give high values;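 active means calcium fluorescence ratio at least three times the spread of buffer wells, meaning a non-specific response in parental cells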
Starred values were filed as active, the others as inactive; i = inactive; / = no result given.

SMILES	RGS4 act	MrgX1 ag	KCC2 mod	MrgX1 PAM	RGS4 block	MrgX1 antagonist	MrgX1 ant reconf	HEK293 Ca flux	HEK293 Ca counter	HEK293 Ca cntr2
Cc1ccc(C(c2nnnn2C2CCCC2)N2CCN3CCCC3C2)cc1 (centres undefined)	i	i	0.12	i	i	-6.4*	i	i	i	i
O=C(COc1ccc(Cl)cc1)Nc1ccccc1C(=O)NCc1cccnc1	i	i	/	i	i	i	/	/	/	/
Cc1ccc(CC(=O)NCc2ccc(F)cc2)cc1	i	i	-0.036	i	i	-5*	i	i	i	i
CC(C)(C)SCCNC(=O)CSc1ccccc1	i	i	/	i	i	-5*	84%*	i	i	i
CCOc1ccccc1N1CCN(C(=O)CNC(=O)c2ccc(OC)c(OC)c2)CC1	i	i	/	i	i	i	/	/	/	/
COc1cc([N+](=O)[O-])ccc1NC(=O)COC(=O)CCS(=O)(=O)c1ccc(C)cc1	i	i	/	i	i	i	/	/	/	/
CC(C)c1ccc(O)c(NC(=O)c2cncc(Br)c2)c1	i	i	-0.11	i	i	-7.8*	i	i	i	i
COc1ccc(-n2c3c(cc(C(=O)Nc4ccc(C)cc4)c2=O)C(=O)CCC3)cc1	i	i	-0.22	i	i	i	/	/	/	/
O=C(NCCc1ccc(Cl)cc1Cl)c1cncc(Br)c1	i	i	/	i	i	i	/	/	/	/
O=C(N/N=C/c1cn(-c2cccs2)nc1-c1ccccc1)c1ccccc1Br	i	i	0.26	i	i	i	/	/	/	/
O=[N+]([O-])c1ccc(Oc2ccc(S(=O)(=O)Nc3ccccc3)cc2)cc1	i	i	-0.28	i	i	i	/	/	/	/
CCOC(=O)N1CCN(C2CC(=O)N(c3ccc(F)cc3)C2=O)CC1 (centres undefined)	i	i	-0.083	i	i	-5.9*	i	i	i	i
BrC(=C\c1ccccc1)/C=N/Nc1nc(N2CCOCC2)nc(N2CCOCC2)n1	i	i	1	i	i	i	/	/	/	/
O=C(CSC1=NS(=O)(=O)c2cc(Cl)ccc2N1)Nc1ccccc1C(F)(F)F	i	i	/	i	i	-10*	i	i	i	i
CSc1cccc(NS(=O)(=O)c2ccc3c(c2)oc(=O)n3C)c1	i	i	-0.37	i	i	-6.2*	76%*	i	i	i
CCOC(=O)N1CCN(Cc2cn[nH]c2-c2cccc3ccccc23)CC1	i	i	0.24	i	i	i	/	/	/	/
O=C1c2ccccc2C(O)(c2ccccc2)N1C1CC1 (centres undefined)	i	i	0.95	i	i	i	/	/	/	/
Cc1ccc(CNC(=O)C2CCC(=O)N(CC3CCCCC3)C2)o1 (centres undefined)	i	i	/	i	i	i	/	/	/	/
Fc1ccc(C(c2nnnn2Cc2cccs2)N2CCN(C3CCCC3)CC2)cc1 (centres undefined)	i	i	-0.82	i	i	-7.1*	i	i	i	i
O=C1C2Sc3[nH]c(=O)sc3C(c3cc([N+](=O)[O-])ccc3O)C2C(=O)N1c1ccccc1 (centres undefined)	i	i	-0.89	i	i	i	/	/	/	/
